Tests used:
[1] = Drug excretion in rat bile at 50 mg/kg, po; assay type: ADME, organism-based; parameters: dose 50 mg/kg, route oral; conditions: read-out: Drug excretion
[2] = molecular target: T1, Cytochrome P450 1B1 (Homo sapiens, UniProt Q16678); assay: Drug metabolism in human recombinant CYP1B1 mediated oxidative metabolism at 10 uM; assay type: ADME; conditions: recombinant enzyme
T1 sequence (Q16678 whole entry): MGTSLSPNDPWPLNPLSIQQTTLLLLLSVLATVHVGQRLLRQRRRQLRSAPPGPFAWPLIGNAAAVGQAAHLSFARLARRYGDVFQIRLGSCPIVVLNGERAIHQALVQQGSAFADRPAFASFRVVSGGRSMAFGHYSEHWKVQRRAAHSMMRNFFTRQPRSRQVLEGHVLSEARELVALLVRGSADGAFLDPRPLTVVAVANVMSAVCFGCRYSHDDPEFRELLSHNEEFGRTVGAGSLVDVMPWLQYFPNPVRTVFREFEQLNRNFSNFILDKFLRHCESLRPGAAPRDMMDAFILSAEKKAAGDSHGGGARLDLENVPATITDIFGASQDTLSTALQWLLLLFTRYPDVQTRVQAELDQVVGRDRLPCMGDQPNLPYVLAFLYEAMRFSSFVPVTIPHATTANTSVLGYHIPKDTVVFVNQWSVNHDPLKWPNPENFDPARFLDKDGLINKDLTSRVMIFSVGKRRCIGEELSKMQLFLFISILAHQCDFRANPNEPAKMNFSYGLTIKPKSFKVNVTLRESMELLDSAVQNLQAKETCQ
How it was run: (§1)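 Recombinant human P450 at 50 nM incubated with 10 µM Rh2 and 2 mM NADPH in 100 mM potassium phosphate pH 7.4, 37°C, 60 min; ice-cold acetonitrile stop; duplicates; metabolites detected by LC/ion-trap MSn.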

[3] = Oral bioavailability in beagle dog at 8 mg/kg; assay type: ADME, organism-based, Canis lupus familiaris; conditions: in vivo
[4] = molecular target: T2, Cytochrome P450 4A11 (Homo sapiens, UniProt Q02928); assay: Drug metabolism in human recombinant CYP4A11 mediated oxidative metabolism at 10 uM; assay type: ADME; conditions: recombinant enzyme; how it was run: as §1
T2 sequence (Q02928 whole entry): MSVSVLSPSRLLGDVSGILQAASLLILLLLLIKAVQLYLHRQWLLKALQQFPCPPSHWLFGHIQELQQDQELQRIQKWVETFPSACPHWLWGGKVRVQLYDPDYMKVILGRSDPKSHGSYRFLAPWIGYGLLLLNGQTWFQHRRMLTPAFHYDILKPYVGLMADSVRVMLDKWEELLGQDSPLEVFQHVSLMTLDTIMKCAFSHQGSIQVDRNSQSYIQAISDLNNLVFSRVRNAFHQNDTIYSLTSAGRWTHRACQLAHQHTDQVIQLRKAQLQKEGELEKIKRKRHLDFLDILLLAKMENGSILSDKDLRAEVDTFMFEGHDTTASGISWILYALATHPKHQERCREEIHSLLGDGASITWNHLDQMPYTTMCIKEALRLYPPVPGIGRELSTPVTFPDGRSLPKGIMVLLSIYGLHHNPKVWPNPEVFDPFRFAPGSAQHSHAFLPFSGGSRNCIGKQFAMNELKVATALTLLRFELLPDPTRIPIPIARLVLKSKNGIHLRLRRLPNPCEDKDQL

[5] = molecular target: T3, Cytochrome P450 1A2 (Homo sapiens, UniProt P05177); assay: Drug metabolism in human recombinant CYP1A2 mediated oxidative metabolism at 10 uM; assay type: ADME; conditions: recombinant enzyme; how it was run: as §1
T3 sequence (P05177 whole entry): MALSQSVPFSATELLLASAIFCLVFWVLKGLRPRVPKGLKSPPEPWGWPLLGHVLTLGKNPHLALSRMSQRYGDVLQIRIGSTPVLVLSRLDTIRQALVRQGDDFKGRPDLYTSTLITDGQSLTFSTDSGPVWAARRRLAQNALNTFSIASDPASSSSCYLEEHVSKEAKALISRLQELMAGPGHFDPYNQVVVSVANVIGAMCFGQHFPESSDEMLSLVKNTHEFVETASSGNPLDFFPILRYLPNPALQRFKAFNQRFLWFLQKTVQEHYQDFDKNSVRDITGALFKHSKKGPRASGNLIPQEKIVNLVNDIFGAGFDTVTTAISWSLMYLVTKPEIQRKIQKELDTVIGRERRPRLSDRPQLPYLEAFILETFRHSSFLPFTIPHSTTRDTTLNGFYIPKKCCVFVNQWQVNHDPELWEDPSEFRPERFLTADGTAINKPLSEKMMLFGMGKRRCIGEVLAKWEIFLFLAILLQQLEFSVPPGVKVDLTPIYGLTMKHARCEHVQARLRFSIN

[6] = test system: Liver microsome; assay: Drug metabolism in human liver microsomes assessed as oxidative metabolism at 10 uM in presence of 0.1 uM alpha-naphthoflavone CYP1A2 inhibitor; assay type: ADME
How it was run: (§2)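 Pooled human liver microsomes (1 mg/ml, mixed-gender, 50 donors), 10 µM Rh2, 2 mM NADPH and selective inhibitor in 100 mM potassium phosphate pH 7.4; 37°C, 60 min; ice-cold acetonitrile stop; uninhibited controls; duplicates; formation of M1-2, M1-3 and M1-4+M1-5 quantified by LC/ion-trap MSn.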

[7] = test system: Liver microsome; assay: Drug metabolism in human liver microsomes assessed as oxidative metabolism at 10 uM in presence of 60 uM chlormethiazole CYP2E1 inhibitor; assay type: ADME; how it was run: as §2

## CC(C)=CCC[C@](C)(O)[C@H]1CC[C@]2(C)[C@@H]1[C@H](O)C[C@@H]1[C@@]3(C)CC[C@H](O[C@@H]4O[C@H](CO)[C@@H](O)[C@H](O)[C@H]4O)C(C)(C)[C@@H]3CC[C@]12C [GINSENOSIDE RH2]
[1]
  dose excreted: < 10%
[2]
  Drug metabolism: metabolite_not_detected
[3]
  bioavailability: 55%
[4]
  Drug metabolism: metabolite_not_detected
[5]
  Drug metabolism: metabolite_not_detected
[6]
  Drug metabolism: metabolite_detected
[7]
  Drug metabolism: metabolite_detected

Source: ChEMBL document CHEMBL3525925, “In vitro studies on the oxidative metabolism of 20(s)-ginsenoside Rh2 in human, monkey, dog, rat, and mouse liver microsomes, and human liver s9” (Drug Metab Dispos, 2012)
